Results on one compound are retold here after ChEMBL document CHEMBL4177580, “New 5-HT1A, 5HT2A and 5HT2C receptor ligands containing a picolinic nucleus: Synthesis, in vitro and in vivo pharmacological evaluation” (Bioorg Med Chem, 2017).

The target in data set [1] is T1, 5-hydroxytryptamine receptor 1A (Rattus norvegicus, UniProt P19327).
T1 sequence (P19327 whole entry): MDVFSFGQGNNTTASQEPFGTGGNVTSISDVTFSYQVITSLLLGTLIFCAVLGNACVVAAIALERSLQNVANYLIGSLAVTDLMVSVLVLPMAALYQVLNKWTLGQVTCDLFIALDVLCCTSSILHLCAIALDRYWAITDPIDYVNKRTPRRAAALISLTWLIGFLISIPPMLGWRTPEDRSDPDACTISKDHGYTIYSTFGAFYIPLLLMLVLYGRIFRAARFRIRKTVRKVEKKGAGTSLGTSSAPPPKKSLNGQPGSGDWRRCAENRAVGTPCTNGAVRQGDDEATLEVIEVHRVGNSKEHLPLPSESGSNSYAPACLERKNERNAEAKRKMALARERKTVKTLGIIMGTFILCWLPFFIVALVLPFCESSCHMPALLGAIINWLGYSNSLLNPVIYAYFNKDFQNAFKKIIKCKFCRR
Description: Displacement of [3H]-8-OH-DPAT from serotonin 5-HT1A receptor in Sprague-Dawley rat brain cortex homogenates incubated for 30 mins by liquid scintillation spectrometry.

Data set [2] deals with T2, Adrenergic receptor alpha-2 (Rattus norvegicus, UniProt P22086+P19328+P22909).
T2 sequence (P22086 whole entry): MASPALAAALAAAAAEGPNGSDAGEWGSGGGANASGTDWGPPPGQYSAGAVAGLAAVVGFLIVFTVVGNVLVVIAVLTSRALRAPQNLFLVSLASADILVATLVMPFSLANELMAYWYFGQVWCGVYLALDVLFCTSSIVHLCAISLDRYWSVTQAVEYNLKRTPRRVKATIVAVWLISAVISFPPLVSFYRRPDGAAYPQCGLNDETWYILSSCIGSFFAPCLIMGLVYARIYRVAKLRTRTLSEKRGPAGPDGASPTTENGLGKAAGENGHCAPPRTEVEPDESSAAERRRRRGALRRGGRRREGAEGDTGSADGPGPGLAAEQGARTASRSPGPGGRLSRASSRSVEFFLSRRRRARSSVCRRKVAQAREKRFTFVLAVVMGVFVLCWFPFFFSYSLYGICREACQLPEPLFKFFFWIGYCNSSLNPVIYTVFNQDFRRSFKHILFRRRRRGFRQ
T2 sequence (P19328 whole entry): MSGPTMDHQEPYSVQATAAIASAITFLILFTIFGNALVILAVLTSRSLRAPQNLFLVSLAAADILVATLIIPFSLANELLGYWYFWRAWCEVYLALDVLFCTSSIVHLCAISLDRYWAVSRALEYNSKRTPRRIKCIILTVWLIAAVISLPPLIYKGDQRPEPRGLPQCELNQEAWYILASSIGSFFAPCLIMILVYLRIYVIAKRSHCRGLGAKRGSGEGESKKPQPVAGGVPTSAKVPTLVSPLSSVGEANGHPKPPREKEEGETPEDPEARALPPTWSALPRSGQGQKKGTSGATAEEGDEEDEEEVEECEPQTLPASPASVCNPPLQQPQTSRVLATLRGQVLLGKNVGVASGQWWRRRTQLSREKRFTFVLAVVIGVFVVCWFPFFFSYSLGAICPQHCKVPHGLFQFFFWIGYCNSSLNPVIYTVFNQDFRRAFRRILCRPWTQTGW
T2 sequence (P22909 whole entry): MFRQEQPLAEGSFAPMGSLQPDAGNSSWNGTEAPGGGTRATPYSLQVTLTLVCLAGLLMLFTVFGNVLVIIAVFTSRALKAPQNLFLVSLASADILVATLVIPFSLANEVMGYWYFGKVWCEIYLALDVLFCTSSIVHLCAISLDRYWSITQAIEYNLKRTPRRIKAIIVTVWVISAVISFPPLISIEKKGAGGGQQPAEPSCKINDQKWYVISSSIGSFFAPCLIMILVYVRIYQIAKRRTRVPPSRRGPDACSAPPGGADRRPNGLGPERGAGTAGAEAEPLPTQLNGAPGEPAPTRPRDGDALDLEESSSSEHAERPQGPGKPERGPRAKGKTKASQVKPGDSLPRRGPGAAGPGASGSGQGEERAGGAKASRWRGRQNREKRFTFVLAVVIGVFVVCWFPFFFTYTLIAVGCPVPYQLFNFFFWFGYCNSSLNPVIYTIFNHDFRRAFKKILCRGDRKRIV
Nature of the data set: Displacement of [3H]RX 821002 from adrenergic alpha2 receptor in rat cerebral cortex.

The target in data set [3] is D(2) dopamine receptor (Homo sapiens, UniProt P14416). Description: Displacement of [3H]methyl-spiperone from human recombinant dopamine D2 receptor expressed in HEK293 cells. In kind it is cell-based.
Chain of D(2) dopamine receptor (P14416 whole entry): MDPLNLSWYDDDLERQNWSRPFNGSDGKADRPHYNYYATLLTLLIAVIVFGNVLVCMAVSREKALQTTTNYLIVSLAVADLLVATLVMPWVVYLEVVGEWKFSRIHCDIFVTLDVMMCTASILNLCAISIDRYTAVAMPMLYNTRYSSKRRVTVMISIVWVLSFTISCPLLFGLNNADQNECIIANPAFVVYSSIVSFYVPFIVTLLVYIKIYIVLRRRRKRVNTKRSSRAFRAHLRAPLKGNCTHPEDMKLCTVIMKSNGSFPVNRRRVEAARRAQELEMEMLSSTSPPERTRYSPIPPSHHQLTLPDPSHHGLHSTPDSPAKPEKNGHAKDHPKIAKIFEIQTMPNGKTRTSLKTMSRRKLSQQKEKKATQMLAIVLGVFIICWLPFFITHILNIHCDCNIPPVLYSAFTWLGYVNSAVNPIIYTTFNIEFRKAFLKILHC
The test system of data set [4] is Mus musculus. Nature of the data set: Toxicity in Swiss albino mouse assessed as reduction in spontaneous locomotor activity at 60 mg/kg, ip dosed 60 mins before test and measured after 30 mins. In kind it is organism-based. To be noted: in vivo, 0.5 h. Put shortly: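 Spontaneous locomotion: mice dosed i.p. 60 min before being placed individually in an actometer for 30 min. Distance travelled read at 6 and 30 min. Cages cleaned with 70% ethanol between animals. One-way ANOVA with Dunnett's; mean ± SEM of one experiment.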

Data set [5] concerns Mus musculus. Nature of the data set: Induction of hypothermia in Swiss albino mouse assessed as reduction in body temperature at 30 mg/kg, ip measured after 30 mins post dose. In kind it is functional, organism-based. Put shortly: (§1)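 Normothermic male Swiss mice; rectal thermistor readings over 180 min. Baseline is the mean of readings 60 and 30 min before dosing; readings at 30, 60, 90, 120 min post-injection; Δt = tf − ti. Test compounds i.p. (DMSO/methylcellulose); 8-OH-DPAT (5 mg/kg) and WAY 100635 (0.1 mg/kg) s.c. in water. Two-way ANOVA, Bonferroni.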

Data set [6] has as its system Mus musculus. Description: Induction of hypothermia in Swiss albino mouse assessed as reduction in body temperature at 30 mg/kg, ip measured after 60 mins post dose. The format is functional, organism-based. Put shortly: as §1
Data set [7] concerns Mus musculus. Nature of the data set: Antidepressant-like activity in Swiss albino mouse assessed as reduction in immobility time at 7.5 mg/kg, ip dosed 1 hr before test by forced swimming test. The format is functional, organism-based. Put shortly:
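Male Swiss albino mice (18–24 g), compound i.p. in 0.1% DMSO/0.5% methylcellulose 1 h pre-test. Porsolt swim: cylinder 25 cm high, 10 cm diameter, 10 cm water at 23–25°C, 6 min session; immobility scored over last 4 min. Blind observer; one-way ANOVA with Dunnett's; mean ± SEM.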

The subject of data set [8] is Rattus norvegicus. Nature of the data set: In-vivo 5-HT1A receptor antagonist activity in Wistar rat assessed as reduction in 8-OH-DPAT-stimulated induction of lower lip retraction by measuring lower lip retraction score at 30 mg/kg, ip dosed 15 mins before test (reference value: 2.875 +/- 0.08183).

Active and inactive are the calls of the source. The calls are words filed in the database; no cut-off is given here.

In the case of `O=C(NCCN1CCN(c2ccc(Cl)c(Cl)c2)CC1)c1ccccn1`, the Ki in data set [1] came out at 0.183 nM; in data set [2], 4200 nM; in data set [3], 250 nM. For the same compound, in data set [4], the Activity entry is “Toxic”. The result in data set [5], in data set [6] and in data set [7] was Active. Besides, in data set [8], the Activity_index stood at 2.3.
